From ChEMBL document CHEMBL6083196, “Synthesis and cytotoxic activity of madecassic acid-silybin conjugate compounds in liver cancer cells” (2024)

How the values were obtained:
Format in all cases: functional
HepG2 [1] = test: Cytotoxicity against human HepG2 cells incubated for 96 hrs by MTT assay
Procedure, shortened: (§1)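 Cells grown in DMEM with 10% FBS and 1% antibiotic at 37 °C, 5% CO2. Trypsinised, seeded at 3 × 10^4 cells per mL, treated over an eight-point titration for 96 h. MTT (0.5 mg mL−1) added for 4 h at 37 °C, formazan dissolved in DMSO, absorbance read at 570 nm. GI50 is the concentration halving the MTT signal versus untreated control. Ellipticine served as reference; n ≥ 3 repeats.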

Hep 3B2 = test: Cytotoxicity against human Hep3B cells incubated for 96 hrs by MTT assay; procedure, shortened: as §1
Huh-7 = test: Cytotoxicity against human Huh-7 cells incubated for 96 hrs by MTT assay; procedure, shortened: as §1
[2] = Cytotoxicity against human Huh-7R cells incubated for 96 hrs by MTT assay; procedure, shortened: as §1
HepG2 [3] = test: Induction of apoptosis in human HepG2 cells assessed as viable cells at GI50 incubated for 24 hrs by Annexin V-FITC/PI staining based flow cytometry (reference value: 88.62 %)
HepG2 [4] = test: Induction of apoptosis in human HepG2 cells assessed as early apoptotic cells at GI50 incubated for 24 hrs by Annexin V-FITC/PI staining based flow cytometry (reference value: 2.98 %)
HepG2 [5] = test: Induction of apoptosis in human HepG2 cells assessed as late apoptotic cells at GI50 incubated for 24 hrs by Annexin V-FITC/PI staining based flow cytometry (reference value: 3.06 %)
HepG2 [6] = test: Induction of apoptosis in human HepG2 cells assessed as necrotic cells at GI50 incubated for 24 hrs by Annexin V-FITC/PI staining based flow cytometry (reference value: 5.34 %)
HepG2 [7] = test: Induction of apoptosis in human HepG2 cells assessed as viable cells at 3 times GI50 incubated for 24 hrs by Annexin V-FITC/PI staining based flow cytometry (reference value: 88.62 %)
HepG2 [8] = test: Induction of apoptosis in human HepG2 cells assessed as early apoptotic cells at 3 times GI50 incubated for 24 hrs by Annexin V-FITC/PI staining based flow cytometry (reference value: 2.98 %)
HepG2 [9] = test: Induction of apoptosis in human HepG2 cells assessed as late apoptotic cells at 3 times GI50 incubated for 24 hrs by Annexin V-FITC/PI staining based flow cytometry (reference value: 3.06 %)
HepG2 [10] = test: Induction of apoptosis in human HepG2 cells assessed as necrotic cells at 3 times GI50 incubated for 24 hrs by Annexin V-FITC/PI staining based flow cytometry (reference value: 5.34 %)
HepG2 [11] = test: Induction of apoptosis in human HepG2 cells assessed as fold change in caspase-3 level at 0.3 times GI50 incubated for 1 hr by colorimetric assay relative to control
Procedure, shortened: (§2)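 Lysates taken from HepG2 cells 1, 6 or 24 h after treatment at 0.3×, 1× or 3× GI50. Lysis on ice for 10 min, then 10 000 × g spin; protein measured by Bradford. 80 μg protein incubated with DTT and DEVD-pNA substrate for 1 h at 37 °C, in triplicate; absorbance read at 405 nm. Result expressed as fold change versus untreated cells. Camptothecin 0.5 μM as control; mean and SE reported.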

HepG2 [12] = test: Induction of apoptosis in human HepG2 cells assessed as fold change in caspase-3 level at 0.3 times GI50 incubated for 6 hrs by colorimetric assay relative to control; procedure, shortened: as §2
HepG2 [13] = test: Induction of apoptosis in human HepG2 cells assessed as fold change in caspase-3 level at 0.3 times GI50 incubated for 24 hrs by colorimetric assay relative to control; procedure, shortened: as §2
HepG2 [14] = test: Induction of apoptosis in human HepG2 cells assessed as fold change in caspase-3 level at GI50 incubated for 1 hr by colorimetric assay relative to control; procedure, shortened: as §2
HepG2 [15] = test: Induction of apoptosis in human HepG2 cells assessed as fold change in caspase-3 level at GI50 incubated for 6 hrs by colorimetric assay relative to control; procedure, shortened: as §2
HepG2 [16] = test: Induction of apoptosis in human HepG2 cells assessed as fold change in caspase-3 level at GI50 incubated for 24 hrs by colorimetric assay relative to control; procedure, shortened: as §2
HepG2 [17] = test: Induction of apoptosis in human HepG2 cells assessed as fold change in caspase-3 level at 3 times GI50 incubated for 1 hr by colorimetric assay relative to control; procedure, shortened: as §2
HepG2 [18] = test: Induction of apoptosis in human HepG2 cells assessed as fold change in caspase-3 level at 3 times GI50 incubated for 6 hrs by colorimetric assay relative to control; procedure, shortened: as §2
HepG2 [19] = test: Induction of apoptosis in human HepG2 cells assessed as fold change in caspase-3 level at 3 times GI50 incubated for 24 hrs by colorimetric assay relative to control; procedure, shortened: as §2
HepG2 [20] = test: Induction of cell cycle arrest in human HepG2 cells assessed as accumulation at G0/G1 phase at IC50 incubated for 24 hrs by PI staining based flow cytometry (reference value: 24.63 %)
HepG2 [21] = test: Induction of cell cycle arrest in human HepG2 cells assessed as accumulation at S phase at IC50 incubated for 24 hrs by PI staining based flow cytometry (reference value: 46.83 %)
HepG2 [22] = test: Induction of cell cycle arrest in human HepG2 cells assessed as accumulation at G2/M phase at IC50 incubated for 24 hrs by PI staining based flow cytometry (reference value: 27.69 %)
HepG2 [23] = test: Induction of cell cycle arrest in human HepG2 cells assessed as accumulation at G0/G1 phase at 3 times IC50 incubated for 24 hrs by PI staining based flow cytometry (reference value: 24.63 %)
HepG2 [24] = test: Induction of cell cycle arrest in human HepG2 cells assessed as accumulation at S phase at 3 times IC50 incubated for 24 hrs by PI staining based flow cytometry (reference value: 46.83 %)
HepG2 [25] = test: Induction of cell cycle arrest in human HepG2 cells assessed as accumulation at G2/M phase at 3 times IC50 incubated for 24 hrs by PI staining based flow cytometry (reference value: 27.69 %)

For `CC(=O)OC[C@@]1(C)C2=CC[C@]3(C)C(CC=C4[C@@H]5[C@@H](C)[C@H](C)CC[C@]5(C(=O)O)CC[C@]43C)[C@@]2(C)C[C@@H](OC(C)=O)[C@@H]1OC(C)=O` (stereo not given in full), which GI50 (HepG2 [1]) is on record?
The GI50 was 38.5 µM.

For `COc1cc([C@H]2Oc3cc([C@H]4Oc5cc(OC(C)=O)cc(OC(C)=O)c5C(=O)[C@@H]4OC(=O)CCCCCCCCCCNC(=O)[C@]45CC[C@@H](C)[C@H](C)[C@H]4C4=CC[C@@H]6[C@@]7(C)C[C@@H](OC(C)=O)[C@H](OC(C)=O)[C@@](C)(COC(C)=O)[C@@H]7[C@H](O)C[C@@]6(C)[C@]4(C)CC5)ccc3O[C@@H]2COC(C)=O)ccc1OC(C)=O`, which GI50 (HepG2 [1]) is on record?
The GI50 was 199 µM.

For `COc1cc([C@H]2Oc3cc(-c4oc5cc(O)cc(O)c5c(=O)c4OC(=O)[C@]45CC[C@@H](C)[C@H](C)[C@H]4C4=CC[C@@H]6[C@@]7(C)C[C@@H](OC(C)=O)[C@H](OC(C)=O)[C@@](C)(COC(C)=O)[C@@H]7[C@H](O)C[C@@]6(C)[C@]4(C)CC5)ccc3O[C@@H]2CO)ccc1O`, which GI50 (HepG2 [1]) is on record?
The GI50 was 217 µM.

Which GI50 (HepG2 [1]) does the source give for `C[C@H]1[C@H](C)CC[C@]2(C(=O)O)CC[C@]3(C)C(=CC[C@@H]4[C@@]5(C)C[C@@H](O)[C@H](O)[C@@](C)(CO)[C@@H]5[C@H](O)C[C@]43C)[C@H]12` [MADECASSIC ACID] here?
Its GI50 is 161 µM.

What about the GI50 (Hep 3B2) of the same compound?
The GI50 was 178 µM.

And the GI50 (Huh-7)?
The GI50 was 198 µM.

And the GI50 [2]?
The GI50 was 215 µM.

And the Activity (HepG2 [3])?
The Activity was 80.48%.

And the Activity (HepG2 [4])?
The Activity was 9%.

What about the Activity (HepG2 [5]) of the same compound?
The Activity was 4.29%.

What about the Activity (HepG2 [6]) of the same compound?
The Activity was 6.23%.

And the Activity (HepG2 [7])?
Its Activity is 72.03%.

What about the Activity (HepG2 [8]) of the same compound?
Its Activity is 13.37%.

What about the Activity (HepG2 [9]) of the same compound?
The Activity was 6.16%.

And the Activity (HepG2 [10])?
Its Activity is 8.44%.

And the “fold change (FC)” value (HepG2 [11])?
Its value is 0.74.

And the “fold change (FC)” value (HepG2 [12])?
The value was 0.81.

What about the “fold change (FC)” value (HepG2 [13]) of the same compound?
The value was 0.99.

And the “fold change (FC)” value (HepG2 [14])?
Its value is 0.94.

What about the “fold change (FC)” value (HepG2 [15]) of the same compound?
Its value is 1.16.

What about the “fold change (FC)” value (HepG2 [16]) of the same compound?
Its value is 0.68.

And the “fold change (FC)” value (HepG2 [17])?
The value was 0.97.

And the “fold change (FC)” value (HepG2 [18])?
Its value is 1.71.

And the “fold change (FC)” value (HepG2 [19])?
The value was 0.54.

What about the Activity (HepG2 [20]) of the same compound?
The Activity was 19.29%.

And the Activity (HepG2 [21])?
The Activity was 58.52%.

What about the Activity (HepG2 [22]) of the same compound?
The Activity was 21.51%.

What about the Activity (HepG2 [23]) of the same compound?
Its Activity is 54.22%.

What about the Activity (HepG2 [24]) of the same compound?
Its Activity is 24.25%.

And the Activity (HepG2 [25])?
Its Activity is 20.71%.

Which GI50 (HepG2 [1]) does the source give for `Cc1c2ccncc2c(C)c2c1[nH]c1ccccc12` [ELLIPTECINE] here?
The GI50 was 0.42 µM.

For `CC(=O)OC[C@@]1(C)[C@@H]2[C@H](O)C[C@]3(C)[C@H](CC=C4[C@@H]5[C@@H](C)[C@H](C)CC[C@]5(C(=O)O)CC[C@]43C)[C@@]2(C)C[C@@H](OC(C)=O)[C@@H]1OC(C)=O`, which GI50 (HepG2 [1]) is on record?
The GI50 was 44.1 µM.

For `COc1cc([C@H]2Oc3cc([C@H]4Oc5cc(OC(C)=O)cc(OC(C)=O)c5C(=O)[C@@H]4OC(=O)CCNC(=O)[C@]45CC[C@@H](C)[C@H](C)[C@H]4C4=CC[C@@H]6[C@@]7(C)C[C@@H](OC(C)=O)[C@H](OC(C)=O)[C@@](C)(COC(C)=O)[C@@H]7[C@H](O)C[C@@]6(C)[C@]4(C)CC5)ccc3O[C@@H]2COC(C)=O)ccc1OC(C)=O`, which GI50 (HepG2 [1]) is on record?
Its GI50 is 360 µM.

For `COc1cc([C@H]2Oc3cc([C@H]4Oc5cc(O)cc(O)c5C(=O)[C@@H]4OC(=O)CNC(=O)[C@]45CC[C@@H](C)[C@H](C)[C@H]4C4=CC[C@@H]6[C@@]7(C)C[C@@H](OC(C)=O)[C@H](OC(C)=O)[C@@](C)(COC(C)=O)C7=CC[C@@]6(C)[C@]4(C)CC5)ccc3O[C@@H]2CO)ccc1O`, which GI50 (HepG2 [1]) is on record?
The GI50 was 174 µM.

For `COc1cc([C@H]2Oc3cc([C@H]4Oc5cc(O)cc(O)c5C(=O)[C@@H]4OC(=O)CCCCCCCCCCNC(=O)[C@]45CC[C@@H](C)[C@H](C)[C@H]4C4=CC[C@@H]6[C@@]7(C)C[C@@H](OC(C)=O)[C@H](OC(C)=O)[C@@](C)(COC(C)=O)[C@@H]7[C@H](O)C[C@@]6(C)[C@]4(C)CC5)ccc3O[C@@H]2CO)ccc1O`, which GI50 (HepG2 [1]) is on record?
The GI50 was 383 µM.
